# RGS4 act: potentiators or activators of RGS4. actives 0.92% (n = 310,000). AID 463111. HEK293 M3R/inducible RGS4, carbachol calcium flux Fluo4; active compounds read low. B-score at 10 µM;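 active = B-score of the integrated calcium signal more than 4 SD below the library mean, with starting fluorescence not abnormally high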;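 note: negative B-score means reduced calcium response which marks RGS4 activation or potentiation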
#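 System: HEK293 FlpIn-TREx cells, stable M3R, doxycycline-inducible RGS4. Timing: overnight RGS4 induction, 30 min dye load 37 °C, 20 min compound RT. Also added: carbachol, ECmax concentration. Measured by: Fluo4 fluorescence kinetic imaging of calcium. Evaluation: integrated calcium ratio converted to B score.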
# MrgX1 agonist: agonists of human MrgX1 receptor | Q96LB2 | MrgX1-HEK293 cells, Fluo-4 calcium fluorescence, agonist mode; active compounds read high | B-score at 10 µM | actives 0.44% (n = 310,000) | AID 588627;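 active = calcium response B-score plate-corrected fluorescence ratio at least 3 library SD, with starting fluorescence B-score inside 5 SD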
# Target sequence (Q96LB2 whole entry, looked up): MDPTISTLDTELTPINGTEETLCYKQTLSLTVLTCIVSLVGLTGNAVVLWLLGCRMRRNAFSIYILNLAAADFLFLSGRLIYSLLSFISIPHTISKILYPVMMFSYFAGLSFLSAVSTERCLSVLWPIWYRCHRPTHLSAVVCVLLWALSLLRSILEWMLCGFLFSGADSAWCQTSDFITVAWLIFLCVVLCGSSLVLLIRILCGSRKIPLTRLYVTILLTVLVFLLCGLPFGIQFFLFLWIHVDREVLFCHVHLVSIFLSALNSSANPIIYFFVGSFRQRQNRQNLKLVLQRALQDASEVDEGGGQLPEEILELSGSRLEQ
#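 Test system: Stable human MrgX1 HEK293 cell line | Schedule: Overnight plating before 1 h dye loading | Read-out basis: Baseline-normalised fluorescence change ratio, B-scored | Detection: Kinetic calcium dye fluorescence, Fluo-4 NW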
# MrgX1 antag: human MrgX1 receptor antagonism, primary screen; B-score at 10 µM; Q96LB2; actives 1.3% (n = 310,000); MRGX1-HEK293 calcium flux, Fluo-4, BAM8-22 antagonism; active compounds read low;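 active = calcium-response B-score plate-corrected more than 3 library SD below zero, starting fluorescence within 5 deviations, no agonist response on first addition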;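 note: peak minus trough fluorescence over baseline after final BAM8-22 challenge near maximal dose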
# RGS4 block: human RGS4 inhibition | HEK293 M3R/RGS4 inducible, Fluo-4 calcium flux; active compounds read high; triggered by carbachol at its EC20 | B-score at 10 µM | actives 0.45% (n = 310,000) | AID 463165;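 active = B-score, a plate-corrected calcium signal, over three deviations above library mean, with baseline fluorescence within five deviations of library mean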;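 note: RGS4 expression induced by doxycycline in cells with stable M3 receptor; B-score is computed from the integrated fluorescence ratio over baseline after carbachol; higher B-score means a larger calcium signal and so more RGS4 inhibition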
# Target sequence (P49798 whole entry, looked up): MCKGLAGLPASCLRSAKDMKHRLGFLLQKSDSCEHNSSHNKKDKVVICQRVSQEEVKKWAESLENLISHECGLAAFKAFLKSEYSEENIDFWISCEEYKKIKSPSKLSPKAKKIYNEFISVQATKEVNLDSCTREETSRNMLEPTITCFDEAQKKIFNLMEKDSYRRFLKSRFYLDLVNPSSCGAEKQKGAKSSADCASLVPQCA
# MrgX1 PAM: human MrgX1 positive allosteric modulation, primary screen; MrgX1-HEK293, Fluo-4 calcium flux, FDSS; active compounds read high; actives 0.63% (n = 310,000); B-score at 10 µM; Q96LB2;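 active = plate-corrected calcium response at least 3 library SD above typical, normal starting fluorescence, not activating the receptor alone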;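 note: compound read alongside a low EC10 to EC30 dose of BAM8-22 agonist; peak minus trough fluorescence over baseline measured at the second addition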
# MrgX1 PAM conf: reconfirmed allosteric activator of human MrgX1 receptor; shares compounds with MrgX1 PAM; MrgX1-HEK293, Fluo-4 calcium fluorescence, FDSS; activation (ratio percentage), % at 10 µM; actives 13% (n = 1,200); AID 602413;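 active = ratio at least 3 SD above the weak peptide control, stable starting fluorescence, no direct agonism earlier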;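 note: compound followed by low BAM8-22 agonist challenge near EC20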
# HEK293 Ca flux: activity in parental HEK293 cells lacking MrgX1; shares compounds with MrgX1 antag; Fluo-4 calcium fluorescence, FDSS; fluorescence ratio F(max-min)/F0 at 10 µM; actives 2% (n = 4,000); AID 624111;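 active = duplicate-averaged calcium fluorescence ratio at least three times the standard deviation of buffer wells, a nonspecific response in parental cells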
# HEK293 Ca counter: activity in parental HEK293 cells without MrgX1; shares compounds with MrgX1 antag; parental HEK293 calcium flux, Fluo-4 fluorescence ratio; active compounds read high; fluorescence ratio F(max-min)/F0 at 10 µM; actives 0.4% (n = 4,000); AID 624114;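 active = calcium fluorescence ratio, averaged over duplicates, at least 3 SD of the buffer-well ratio, meaning a nonspecific response in receptor-free cells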;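 note: untransfected parental HEK293 lacking MrgX1 used as counterscreen for MrgX1 allosteric activators; fluorescence change taken during the second addition on a kinetic imager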
# HEK293 Ca cntr2: activity in parental HEK293 cells lacking MrgX1 receptor; shares compounds with MrgX1 antag; Fluo-4 calcium fluorescence (FDSS); active compounds read high; fluorescence ratio F(max-min)/F0 at 10 µM; actives 8.7% (n = 4,000); AID 624115;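 active = calcium fluorescence ratio at least three times the spread of buffer wells, meaning a non-specific response in parental cells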
# * marks the source's active call; other numbers are inactive results; i = inactive; / = not tested or not shown. Rows were chosen to be rich in hits. Some 3.5% of all compounds tested hit in one or more screens of this group.
SMILES,RGS4 act,MrgX1 agonist,MrgX1 antag,RGS4 block,MrgX1 PAM,MrgX1 PAM conf,HEK293 Ca flux,HEK293 Ca counter,HEK293 Ca cntr2
c1ccc(Oc2cc(-n3cncn3)ncn2)cc1,i,i,i,i,i,/,/,/,/
COc1ccc(-c2nnc(NC(=O)c3cc(C)on3)s2)cc1,i,i,i,i,8.2*,i,i,i,i
CCOC(=O)Cc1cnc(NC(=O)CSc2nc(C)c(CC)c(=O)[nH]2)s1,i,i,i,i,i,/,/,/,/
Cc1nc(Oc2ccccc2)c2oc3ccccc3c2n1,i,i,i,i,34*,25%*,i,i,i
COC(=O)CNC(=O)CSc1nc2sc(-c3ccccc3)cc2c(=O)n1-c1ccccc1,i,i,i,i,11*,i,i,i,i
COc1cc2c(cc1OC)C1(Nc3c-2c(C)nn3-c2ccccc2)C(=O)Nc2ccccc21 (configuration not stated),/,i,i,/,6.7*,i,i,i,i
COc1cc2c(C(=O)N(C)c3ccc(F)cc3)cn(C)c(=O)c2cc1OC,i,i,i,i,i,/,/,/,/
COc1cccc(C(=O)COc2cccc(NC(=O)c3ccco3)c2)c1,i,i,i,i,6.6*,i,i,i,i
C/C(=C\C(=O)c1ccc(Cl)cc1)Nc1ccc(Br)cc1,i,i,i,i,i,/,/,/,/
NC(=S)NN=C1c2ccccc2-c2ccccc21,i,i,i,i,i,/,/,/,/
COc1ccc(C)cc1S(=O)(=O)N(CC(=O)N1CCCC1)c1ccc(C)cc1,i,i,i,i,i,/,/,/,/
O=C1N=c2ccccc2=C1c1sc(NS(=O)(=O)c2ccccc2)nc1O,i,i,i,i,21*,i,i,i,i
Cc1csc(N(C(=O)Cc2ccccc2F)c2ccccc2)n1,i,i,i,i,i,/,/,/,/
CCOC(=O)c1ccc(NC(=O)C2CC3CCC2C3)cc1 (configuration not stated),i,i,i,i,7.5*,i,i,i,i
CCOC(=O)c1c(C)[nH]c(C)c1C(=O)COC(=O)c1c(OC)cccc1OC,i,i,i,i,7.1*,i,i,i,i
O=C1c2cccc(OCC(=O)N3CCCc4ccccc43)c2CCN1Cc1cccnc1,i,i,i,i,18*,i,i,i,i
CN(CCO)c1nc(N)c2c(N)nc3c(c2c1C#N)CC(=O)N3Cc1cccs1,i,i,i,i,i,/,/,/,/
O=C(N/N=C/c1ccc([N+](=O)[O-])cc1)c1ccc(COc2ccccc2-c2ccccc2)cc1,i,i,i,i,i,/,/,/,/
COc1ccc(NC(=O)c2cc(-c3cccc(OC)c3)on2)cc1,i,i,i,i,i,/,/,/,/
Cc1ccc(NC(=O)N2CCCC2C(=O)NCC2CCCCC2)cc1 (configuration not stated),i,i,i,i,10*,i,i,i,i
O=C1COc2ccc(S(=O)(=O)NCc3ccc(Cl)cc3)cc2N1,i,i,i,i,6.5*,i,i,i,i
O=C(N/N=C\c1c(O)ccc2ccccc12)c1ccc(S(=O)(=O)N2CCCCC2)cc1,i,i,i,i,20*,i,0.42*,i,65*
CCOC(=O)c1sc(=NC(=O)COc2ccccc2)n(C)c1C,i,i,i,i,11*,i,i,i,i
CCOC(=O)Cc1csc(NC(=O)COc2ccccc2OC)n1,i,i,i,i,12*,i,i,i,i
CC(=O)c1ccc(NC(=O)C(Cc2ccccc2)NC(=O)c2ccco2)cc1 (configuration not stated),i,i,i,i,8.9*,i,i,i,i
SMILES,RGS4 act,MrgX1 agonist,MrgX1 antag,RGS4 block,MrgX1 PAM,MrgX1 PAM conf,HEK293 Ca flux,HEK293 Ca counter,HEK293 Ca cntr2
O=C(NNC1=Nc2cccc3cccc1c23)c1ccc(Br)cc1,i,i,i,i,i,/,/,/,/
CCN1CCN(Cc2ccc(NC(=O)c3ccc(C)c(NC(=O)c4ccno4)c3)cc2C(F)(F)F)CC1,i,i,i,i,i,/,/,/,/
CC1(C)CC2CC(C)(CN2Cc2c(O)ccc3ccccc23)C1 (configuration not stated),i,i,i,i,7.4*,i,i,i,53*
O=C(CCNS(=O)(=O)c1ccc(Cl)cc1)N1CCN(c2ccccn2)CC1,i,i,i,i,i,/,/,/,/
O=C(CSc1ccc(-c2ccncc2)nn1)N1CCCC1,i,i,i,i,13*,i,i,i,i
COc1ccc(N(C)S(=O)(=O)c2ccc3c(c2)NC(=O)CO3)c(OC)c1,i,i,i,i,7*,i,i,i,i
CCOC(=O)c1c(-c2ccccc2)oc2ccc(OC(C)C(=O)O)cc12 (configuration not stated),i,i,i,i,7.7*,i,i,i,i
COc1c(Cl)cnn(-c2ccccc2)c1=O,i,i,i,i,i,/,/,/,/
COc1cccc(-n2c(SCC(N)=O)nnc2-c2c[nH]c3ccccc23)c1,i,i,i,i,6.9*,i,i,i,i
COc1cc(/C=C(/C(=O)O)c2ccc(-c3ccccc3)cc2)cc(OC)c1OC,i,i,i,i,i,/,/,/,/
CC(=O)N(CCc1ccccc1)Cc1cc2ccc(C)c(C)c2[nH]c1=O,i,i,i,i,8.6*,2.4%*,i,i,i
CCNc1ccc(Br)cc(C(=O)/C=C/c2ccc(Cl)cc2)c1=O,i,i,i,i,i,/,/,/,/
O=C(C1CC1)N1CCc2cc(Br)cc(S(=O)(=O)N3CCCCCC3)c21,i,i,i,i,11*,i,i,i,i
Cc1sc(NC(=O)c2oc3ccccc3c2C)c(C#N)c1C,i,i,i,i,i,/,/,/,/
COc1ccc(-c2[nH]ncc2-c2ccc3c(c2)OCCO3)c(O)c1,/,i,i,/,8*,i,i,i,i
N#CCSc1nc2ccccc2c(=O)n1C1CCCCC1,i,i,i,i,i,/,/,/,/
